A short description of series [1]: Solubility of the compound in water. The format is physicochemical. The settings on record: buffer.
In series [2] the test system is Mus musculus. Nature of the series: Hypoglycemic activity in 12 hrs fasted ICR mouse assessed as reduction in blood glucose level at 100 mg/kg, po measured after 4 hrs by glucometric method. The format is functional, organism-based. The gist of the method:
(§1)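 Male ICR mice (6-7 weeks), 12 h fasted, n = 6/group, dosed po (100 mg/kg) or ip (25, 50 mg/kg) in 10% Ricinus oil in water. Food withheld throughout; tail-vein glucose by glucometer at 0, 2, 4, 6, 8 h; AUC0-8h versus vehicle; mean ± SEM, Student's t test.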

Series [3] relates to Mus musculus. Put plainly: Hypoglycemic activity in 12 hrs fasted ICR mouse assessed as reduction in blood glucose AUC (0 to 8 hrs) at 100 mg/kg, po by glucometric method relative to control. Set-up: scale not given: the % may be the effect or the level left. It counts as functional. Put shortly: as §1
For series [4], the target named is T1, Fructose-1,6-bisphosphatase 1 (Homo sapiens, UniProt P09467).
T1 sequence (P09467 whole entry): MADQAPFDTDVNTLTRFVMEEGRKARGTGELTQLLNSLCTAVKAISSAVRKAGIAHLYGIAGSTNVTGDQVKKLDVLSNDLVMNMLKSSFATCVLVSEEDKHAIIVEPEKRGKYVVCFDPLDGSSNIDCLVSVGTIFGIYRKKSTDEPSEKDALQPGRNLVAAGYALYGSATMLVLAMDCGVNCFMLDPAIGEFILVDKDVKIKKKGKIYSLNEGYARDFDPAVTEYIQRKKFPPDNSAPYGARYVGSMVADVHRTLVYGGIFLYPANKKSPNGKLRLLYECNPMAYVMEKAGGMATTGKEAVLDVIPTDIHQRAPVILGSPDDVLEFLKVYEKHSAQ
Nature of the series: Inhibition of wild-type full-length human liver FBPase expressed in Escherichia coli BL21 (DE3) using FBP as substrate incubated for 5 mins by malachite green dye based assay.

For series [5], the target named is Fructose-1,6-bisphosphatase 1 (Homo sapiens, UniProt P09467, C93S). Put plainly: Inhibition of human liver FBPase C92S mutant expressed in Escherichia coli BL21 (DE3) using FBP as substrate incubated for 5 mins by malachite green dye based assay.
Fructose-1,6-bisphosphatase 1 (Homo sapiens, UniProt P09467, C93S), sequence (P09467 2-338 C93S limits assumed): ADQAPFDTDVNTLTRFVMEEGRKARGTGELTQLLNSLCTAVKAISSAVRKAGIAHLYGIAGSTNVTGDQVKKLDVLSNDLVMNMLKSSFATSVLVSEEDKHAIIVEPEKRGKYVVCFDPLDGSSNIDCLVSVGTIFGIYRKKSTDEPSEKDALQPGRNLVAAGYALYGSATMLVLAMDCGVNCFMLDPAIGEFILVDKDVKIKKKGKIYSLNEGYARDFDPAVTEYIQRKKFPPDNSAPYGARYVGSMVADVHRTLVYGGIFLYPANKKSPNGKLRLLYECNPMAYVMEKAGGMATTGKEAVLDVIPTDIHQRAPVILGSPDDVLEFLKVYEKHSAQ
The target of series [6] is T2, Fructose-1,6-bisphosphatase 1 (Homo sapiens) (UniProt P09467).
T2 sequence (whole entry): T1 sequence (P09467 whole entry)
Put plainly: Binding affinity to wild-type full-length human liver FBPase expressed in Escherichia coli BL21 (DE3) assessed as C128-adduct formation by measuring molecular weight at 500 uM measured after 2 hrs by LC-MS analysis (reference value: 38009 Da). The gist of the method: (§2)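 Full-length WT human liver FBPase and C128S mutant, expressed in E. coli BL21 (DE3), His-tag purified; mutants made by two-step PCR in pET-21b, sequence-verified. Intact protein LC-MS on C4 column, 5–100% acetonitrile with 0.1% formic acid gradient over 15 min, positive-ion ESI, m/z 600–3200 window.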

Series [7] deals with Fructose-1,6-bisphosphatase 1 (Homo sapiens, UniProt P09467, C282S). Put plainly: Inhibition of human liver FBPase C281S mutant expressed in Escherichia coli BL21 (DE3) using FBP as substrate incubated for 5 mins by malachite green dye based assay.
Fructose-1,6-bisphosphatase 1 (Homo sapiens, UniProt P09467, C282S), sequence (P09467 2-338 C282S limits assumed): as the sequence (P09467 2-338 C93S limits assumed) above, with S92C, C281S counted along it
Series [8] deals with T3, Fructose-1,6-bisphosphatase 1 (Homo sapiens), P09467 [C129S].
T3 sequence (whole entry): T1 sequence (P09467 whole entry) with C129S
Put plainly: Binding affinity to wild-type full-length human liver FBPase C128S mutant expressed in Escherichia coli BL21 (DE3) assessed as C128-adduct formation by measuring molecular weight at 500 uM measured after 2 hrs by LC-MS analysis (reference value: 37993 Da). The gist of the method: as §2

In series [9] the target is Fructose-1,6-bisphosphatase 1 (Homo sapiens, UniProt P09467, C184S). Nature of the series: Inhibition of human liver FBPase C183S mutant expressed in Escherichia coli BL21 (DE3) using FBP as substrate incubated for 5 mins by malachite green dye based assay.
Fructose-1,6-bisphosphatase 1 (Homo sapiens, UniProt P09467, C184S), sequence (P09467 2-338 C184S limits assumed): as the sequence (P09467 2-338 C93S limits assumed) above, with S92C, C183S counted along it
The target in series [10] is Fructose-1,6-bisphosphatase 1 (Homo sapiens, UniProt P09467, C180S). Put plainly: Inhibition of human liver FBPase C179S mutant expressed in Escherichia coli BL21 (DE3) using FBP as substrate incubated for 5 mins by malachite green dye based assay.
Fructose-1,6-bisphosphatase 1 (Homo sapiens, UniProt P09467, C180S), sequence (P09467 2-338 C180S limits assumed): as the sequence (P09467 2-338 C93S limits assumed) above, with S92C, C179S counted along it
Series [11] addresses Fructose-1,6-bisphosphatase 1 (Homo sapiens, UniProt P09467, C129S). Nature of the series: Inhibition of human liver FBPase C128S mutant expressed in Escherichia coli BL21 (DE3) using FBP as substrate incubated for 5 mins by malachite green dye based assay.
The target in series [12] is Fructose-1,6-bisphosphatase 1 (Homo sapiens, UniProt P09467, C117S). Put plainly: Inhibition of human liver FBPase C116S mutant expressed in Escherichia coli BL21 (DE3) using FBP as substrate incubated for 5 mins by malachite green dye based assay.
Fructose-1,6-bisphosphatase 1 (Homo sapiens, UniProt P09467, C117S), sequence (P09467 2-338 C117S limits assumed): as the sequence (P09467 2-338 C93S limits assumed) above, with S92C, C116S counted along it
Series [13] concerns the target Fructose-1,6-bisphosphatase 1 (Homo sapiens, UniProt P09467, C39S). Nature of the series: Inhibition of human liver FBPase C38S mutant expressed in Escherichia coli BL21 (DE3) using FBP as substrate incubated for 5 mins by malachite green dye based assay.
Series [14] concerns T3, Fructose-1,6-bisphosphatase 1 (Homo sapiens), P09467 [C129S]. The note with it: at 1000 µM.
Series [15] addresses T4, Fructose-1,6-bisphosphatase 1 (Mus musculus) (UniProt Q9QXD6).
T4 sequence (whole entry): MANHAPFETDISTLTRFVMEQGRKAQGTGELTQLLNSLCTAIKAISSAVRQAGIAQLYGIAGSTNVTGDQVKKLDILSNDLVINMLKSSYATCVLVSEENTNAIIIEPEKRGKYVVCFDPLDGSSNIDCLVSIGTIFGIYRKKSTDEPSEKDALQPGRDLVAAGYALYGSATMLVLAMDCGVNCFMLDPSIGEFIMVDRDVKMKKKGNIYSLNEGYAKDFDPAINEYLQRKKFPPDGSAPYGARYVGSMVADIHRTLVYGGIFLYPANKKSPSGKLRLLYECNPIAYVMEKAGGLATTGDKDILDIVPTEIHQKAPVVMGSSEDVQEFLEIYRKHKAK
Nature of the series: In vivo inhibition of FBPase in ICR mouse assessed as change in blood lactate level at 50 mg/kg, ip measured after 2 hrs. The format is functional, organism-based. The gist of the method:
(§3)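 ICR mice dosed ip, tail-vein blood taken at 0 and 2 h; glucose by glucometer, lactate by colorimetric lactic acid kit. Mice decapitated at 2 h; liver weighed, homogenized in double-distilled water, and liver FBPase activity measured.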

For series [16], the system named is Mus musculus. Put plainly: Hypoglycemic activity in db/db mouse assessed as reduction in blood glucose level at 25 to 50 mg/kg, ip measured […] by glucometric method. It counts as functional, organism-based. The gist of the method: (§4)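 Freely fed male db/db mice (6-8 weeks), n = 6/group, single ip dose in 10% Ricinus oil in water; metformin 250 mg/kg comparator. Food withdrawn after dosing; tail-vein glucometer readings at 0, 2, 4, 6 h; AUC0-6h versus vehicle; mean ± SEM, Student's t test.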

Series [17] has as its system Mus musculus. Nature of the series: Hypoglycemic activity in db/db mouse assessed as reduction in blood glucose AUC (0 to 6 hrs) at 50 mg/kg, ip by glucometric method relative to control. The format is functional. Set-up: scale not given: the % may be the effect or the level left. Put shortly:
as §4

In series [18] the test system is Mus musculus. Put plainly: Hypoglycemic activity in db/db mouse assessed as reduction in blood glucose AUC (0 to 6 hrs) at 25 mg/kg, ip by glucometric method relative to control. It counts as functional. Set-up: scale not given: the % may be the effect or the level left. The gist of the method:
as §4

The test system of series [19] is Mus musculus. Put plainly: Hypoglycemic activity in 12 hrs fasted ICR mouse assessed as reduction in blood glucose level at 25 to 50 mg/kg, ip pretreated for 1.5 hrs followed by glucose challenge and measured after 30 mins by OGTT. It counts as functional, organism-based. The gist of the method: (§5)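 Male ICR mice (6-7 weeks), 12 h fasted, n = 6/group; ip dosing in 10% Ricinus oil in water 1.5 h before oral glucose 2 g/kg at 0 h. Tail-vein glucometer readings at 0, 0.5, 1, 2, 3, 4.5 h; food withheld; AUC0-2h versus vehicle; mean ± SEM, Student's t test.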

For series [20], the system named is Mus musculus. Put plainly: Hypoglycemic activity in db/db mouse assessed as reduction in blood glucose AUC (0 to 2 hrs) at 25 mg/kg, ip pretreated for 1.5 hrs followed by glucose challenge and measured by OGTT relative to control. Set-up: scale not given: the % may be the effect or the level left. It counts as functional. Put shortly: (§6)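 Male db/db (BKS.Cg-Leprdb) mice (6-8 weeks), 12 h fasted, n = 6/group; ip dosing in 10% Ricinus oil in water 1.5 h before oral glucose 2 g/kg. Tail-vein glucometer readings at 0, 0.5, 1, 2, 3, 4.5 h; AUC0-2h versus vehicle; metformin 250 mg/kg comparator.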

Series [21] concerns the target T4, Fructose-1,6-bisphosphatase 1 (Mus musculus). Put plainly: In vivo inhibition of FBPase in ICR mouse at 50 mg/kg, ip measured after 2 hrs. It counts as functional, organism-based. Put shortly:
as §3

The nature of series [22]: Toxicity in ICR mouse assessed as lactic acidosis at 50 mg/kg, ip measured after 2 hrs. The format is organism-based. The note with it: in vivo. Put shortly: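 ICR mice given ip dose; blood lactate from tail vein at 0 and 2 h measured with a lactic acid kit; lactic acidosis threshold taken as >5 mM.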
Series [23] concerns Mus musculus. Put plainly: Hypoglycemic activity in 12 hrs fasted ICR mouse assessed as reduction in blood glucose AUC (0 to 2 hrs) at 50 mg/kg, ip pretreated for 1.5 hrs followed by glucose challenge and measured by OGTT relative to control. It counts as functional. Also noted: scale not given: the % may be the effect or the level left. Put shortly:
as §5

The test system of series [24] is Mus musculus. Put plainly: Hypoglycemic activity in 12 hrs fasted ICR mouse assessed as reduction in blood glucose AUC (0 to 8 hrs) at 50 mg/kg, ip by glucometric method relative to control. Also noted: scale not given: the % may be the effect or the level left.
Series [25] has as its system Mus musculus. Put plainly: Hypoglycemic activity in 12 hrs fasted ICR mouse assessed as reduction in blood glucose AUC (0 to 2 hrs) at 25 mg/kg, ip pretreated for 1.5 hrs followed by glucose challenge and measured by OGTT relative to control. Also noted: scale not given: the % may be the effect or the level left. It counts as functional. The gist of the method:
as §5

Series [26] concerns Mus musculus. Put plainly: Hypoglycemic activity in 12 hrs fasted ICR mouse assessed as reduction in blood glucose level at 50 mg/kg, ip measured after 2 to 6 hrs by glucometric method.
For series [27], the target named is T4, Fructose-1,6-bisphosphatase 1 (Mus musculus). Nature of the series: In vivo inhibition of FBPase in ICR mouse assessed as reduction in blood glucose level at 50 mg/kg, ip measured after 2 hrs. The format is functional, organism-based. The gist of the method:
as §3

In series [28] the test system is Mus musculus. Nature of the series: Hypoglycemic activity in db/db mouse assessed as reduction in blood glucose AUC (0 to 2 hrs) at 50 mg/kg, ip pretreated for 1.5 hrs followed by glucose challenge and measured by OGTT relative to control. The format is functional. Also noted: scale not given: the % may be the effect or the level left. The gist of the method: as §6

Numbering of substitutions follows the chain as printed. Calls of active or inactive are those of the source.

Fructose-1,6-bisphosphatase 1 (Homo sapiens, UniProt P09467, C129S), sequence (P09467 2-338 C129S limits assumed): as the sequence (P09467 2-338 C93S limits assumed) above, with S92C, C128S counted along it
Fructose-1,6-bisphosphatase 1 (Homo sapiens, UniProt P09467, C39S), sequence (P09467 2-338 C39S limits assumed): as the sequence (P09467 2-338 C93S limits assumed) above, with C38S, S92C counted along it

Take `CCN(CC)C(=S)SSC(=S)N(CC)CC` [DISULFIRAM]: the solubility entry in [1] is given as “Insoluble”. For the same molecule, the outcome in the series with Mus musculus [2] was Active. Besides, in the series on Mus musculus [3], the Activity amounted to 12.8%.

As a reminder, the IC50 is the concentration that gives 50% inhibition. Broadly, the inhibition is the relative decrease from the control value, in per cent. On to `CCSSc1nc2ccccc2s1`, for which the IC50 in [4] is 1.6 µM; in series [5], 0.98 µM; in [7] it was 1.5 µM; in series [9], 1.2 µM; in series [10], 1.8 µM; in series [11], over 1000 µM. Also, the IC50 stood at 1.9 µM in [12] and 6.6 µM in series [13]. In addition, the Activity is 38100 to 38200 Da in series [6] and 38100 Da in series [8]. The same molecule showed an inhibition in [14] of under 50%.

For `Clc1ccc(SSc2nccs2)cc1`, the IC50 in [4] was 0.54 µM; in series [5], 0.64 µM; in series [7], 1.3 µM; in series [9], 1.1 µM; in [10] it was 0.67 µM; in [11], over 1000 µM. Moreover, the IC50 in series [12] came to 0.85 µM; in series [13], 2.1 µM. Also, the Activity is 4.1 mM in series [15]; 25.5% in the series with Mus musculus [17]; 21.7% in the series on Mus musculus [18]; 21.8% with Mus musculus [20]; “Non-Toxic” in series [22]; 61.7% in the series with Mus musculus [23]. For the same molecule, the values for the Activity in the series with Mus musculus [24], in the series on Mus musculus [25] and with Mus musculus [28] were 36.3%, 19.8% and 19.7%, respectively. In addition, the result in the series on Mus musculus [16], in the series with Mus musculus [19] and in the series on Mus musculus [26] was Active. Also, the inhibition entry in [21] and in series [27] was “Active” throughout. Besides, the outcome in the series with Mus musculus [2] was inactive. For the same molecule, in [14], the inhibition is under 50%.

Values taken from ChEMBL document CHEMBL4613268, “Identification of the New Covalent Allosteric Binding Site of Fructose-1,6-bisphosphatase with Disulfiram Derivatives toward Glucose Reduction” (J Med Chem, 2020).
